Experimental data from ChEMBL document CHEMBL4814064, “Azetidinimines as a novel series of non-covalent broad-spectrum inhibitors of β-lactamases with submicromolar activities against carbapenemases KPC-2 (class A), NDM-1 (class B) and OXA-48 (class D)” (Eur J Med Chem, 2021).

Columns and labels:
[1] = Inhibition of NDM-1 (unknown origin); set-up: species or system Bacteria
[2] = Inhibition of NDM-1 (unknown origin) expressed in Escherichia coli BW25113deltabamBdeltatolC mutant using nitrocefin as substrate by colorimetric analysis; set-up: species or system Bacteria
[3] = Inhibition of Escherichia coli NTBC121 NDM-1 by UV absorbance analysis
[4] = Inhibition of NDM-1 (unknown origin) expressed in Escherichia coli BL21 (DE3) incubated for 3 mins by spectrophotometric analysis; set-up: species or system Bacteria; settings: read-out: Ki
Outline: (§1)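 NDM-1 (1 nM, His-tagged, expressed in E. coli BL21(DE3) with 1 mM IPTG for 3 h at 37 °C, purified, kept with 50 µM ZnSO4). Run in 100 mM phosphate pH 7 with 50 µM ZnSO4, 3 min enzyme–inhibitor preincubation, then 100 µM imipenem. Initial rates at 297 nm over 600 s, 25 °C. Triplicate seven-point IC50 converted to Ki (Cheng–Prusoff); percent inhibition at 10 µM.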

[5] = Inhibition of OXA-48 (unknown origin) expressed in Escherichia coli BL21 (DE3) incubated for 3 mins by spectrophotometric analysis; set-up: species or system Bacteria
Outline: (§2)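 OXA-48 at 5.8 nM (His-tagged, expressed in BL21(DE3), purified in K2SO4 buffers) in 100 mM phosphate pH 7 plus 50 mM NaHCO3. Inhibitor preincubated 3 min; substrate 100 µM imipenem; initial velocities at 297 nm, 600 s, 25 °C. Seven inhibitor concentrations in triplicate give IC50, converted to Ki by Cheng–Prusoff; percent inhibition at 10 µM.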

[6] = target: Class A carbapenemase KPC-2 (Escherichia coli, UniProt A8DS27); assay: Inhibition of KPC-2 (unknown origin) expressed in Escherichia coli BL21 (DE3) incubated for 3 mins by spectrophotometric analysis
Outline: (§3)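 Preincubated 3 min with inhibitor in 100 mM phosphate pH 7. Imipenem 100 µM; hydrolysis followed at 297 nm for 600 s at 25 °C. IC50 from seven concentrations in triplicate; Ki by Cheng–Prusoff. Percent inhibition read at 10 µM.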

Bacteria [7] = assay: Inhibition of NDM-1 (unknown origin) expressed in Escherichia coli BL21 (DE3) at 10 uM incubated for 3 mins by spectrophotometric analysis relative to control; outline: as §1
[8] = target: Class A carbapenemase KPC-2 (Escherichia coli) (UniProt A8DS27); assay: Inhibition of KPC-2 (unknown origin) expressed in Escherichia coli BL21 (DE3) at 10 uM incubated for 3 mins by spectrophotometric analysis relative to control; outline: as §3
MRC5 = assay: Cytotoxicity against human MRC-5 cells assessed as reduction in cell viability measured after 72 hrs by MTS assay; assay type: cell-based; settings: MRC5, 72 h
Outline: (§4)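 Cells grown at 37 °C in 5% CO2: MRC-5 in DMEM and HCT116 in RPMI 1640, each with 10% FCS and 1% glutamine. Seeded at 2.5 × 10³ cells/well, dosed after 24 h, exposed 72 h, then read at 490 nm after 2 h with reagent. IC50 = concentration halving absorbance versus untreated; triplicate.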

HCT-116 = assay: Cytotoxicity against human HCT-116 cells assessed as reduction in cell viability measured after 72 hrs by MTS assay; assay type: cell-based; settings: HCT-116, 72 h; outline: as §4
Bacteria [9] = assay: Inhibition of NDM-4 (unknown origin) expressed in Escherichia coli BL21(DE3) at 10 uM
Outline: (§5)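 Enzymes cloned into pET41b from clinical enterobacterial DNA and expressed in E. coli BL21(DE3) overnight at 22 °C with 0.2 mM IPTG. His-tag affinity then Superdex 75 gel filtration (100 mM phosphate pH 7, 150 mM NaCl); dialysed into 10 mM Tris-HCl pH 7.6, with 50 µM ZnSO4 added for NDM and VIM variants.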

Bacteria [10] = assay: Inhibition of NDM-7 (unknown origin) expressed in Escherichia coli BL21(DE3) at 10 uM; outline: as §5
Bacteria [11] = assay: Inhibition of NDM-9 (unknown origin) expressed in Escherichia coli BL21(DE3) at 10 uM; outline: as §5
Bacteria [12] = assay: Inhibition of VIM-1 (unknown origin) expressed in Escherichia coli BL21(DE3) at 10 uM; outline: as §5
Bacteria [13] = assay: Inhibition of VIM-52 (unknown origin) expressed in Escherichia coli BL21(DE3) at 10 uM; outline: as §5
Bacteria [14] = assay: Inhibition of CTX-M-15 (unknown origin) expressed in Escherichia coli BL21(DE3) at 10 uM; outline: as §5
Bacteria [15] = assay: Inhibition of CMY-2 (unknown origin) expressed in Escherichia coli BL21(DE3) at 10 uM; outline: as §5
[16] = Metabolic stability in mouse liver microsomes at 5 uM after 45 min absence of NADPH by UPLC-MS/MS analysis; assay type: ADME, Microsome; settings: read-out: Stabilty
Outline: (§6)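 Test compound at 5 µM with 0.5 mg/mL pooled male mouse liver microsomes in 0.1 M phosphate pH 7.4 at 37 °C. Reaction started with 1 mM NADPH and sampled at 0–45 min in duplicate; a no-NADPH control was run. Quenched with cold acetonitrile; parent measured by UPLC-MS/MS (MRM). t1/2 from log-linear decay; CLint per mg microsomal protein.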

[17] = Metabolic stability in mouse liver microsomes at 5 uM assessed as intrinsic clearance measured per mg protein by UPLC-MS/MS analysis; assay type: ADME, Microsome; settings: read-out: CLH; outline: as §6
Escherichia coli [18] = assay: Potentiation of imipenem-induced antibacterial activity against Escherichia coli clinical isolate GUE expressing NDM-1 assessed as imipenem MIC at 20 uM incubated for 18 to 24 hrs by broth microdilution method (reference value: 16 ug/ml); assay type: functional; settings: time 18-24 hrs
Escherichia coli [19] = assay: Potentiation of imipenem-induced antibacterial activity against Escherichia coli clinical isolate GUE expressing NDM-1 assessed as imipenem MIC at 50 uM incubated for 18 to 24 hrs by broth microdilution method (reference value: 16 ug/ml); assay type: functional; settings: time 18-24 hrs
Escherichia coli [20] = assay: Potentiation of imipenem-induced antibacterial activity against Escherichia coli clinical isolate GUE expressing NDM-1 assessed as imipenem MIC at 100 uM incubated for 18 to 24 hrs by broth microdilution method (reference value: 16 ug/ml); assay type: functional; settings: time 18-24 hrs
Bacteria [21] = assay: Inhibition of OXA-48 (unknown origin) expressed in Escherichia coli BL21 (DE3) at 10 uM incubated for 3 mins by spectrophotometric analysis relative to control; outline: as §2
Escherichia coli [22] = assay: Potentiation of imipenem-induced antibacterial activity against Escherichia coli clinical isolate GUE expressing NDM-1 assessed as fold change in imipenem MIC at 50 uM incubated for 18 to 24 hrs by broth microdilution method; assay type: functional; settings: time 18-24 hrs
Escherichia coli [23] = assay: Potentiation of imipenem-induced antibacterial activity against Escherichia coli clinical isolate GUE expressing NDM-1 assessed as fold change in imipenem MIC at 200 uM incubated for 18 to 24 hrs by broth microdilution method; assay type: functional; settings: time 18-24 hrs

| SMILES | Ki [4] | Ki ([6]; read-out: Ki) | inhibition (Bacteria [7]) | inhibition [8] | Ki ([5]; read-out: Ki) | inhibition (Bacteria [21]) | further results |
| --- | --- | --- | --- | --- | --- | --- | --- |
| CN1CCN(NC(=O)CN2C(=O)/C(=C/c3c(Cl)ccc(Cl)c3Cl)SC2=S)CC1 |  |  |  |  |  |  | IC50 [1]: 9.44 µM |
| N[C@H](CN[C@H](CN[C@@H](CC(=O)O)C(=O)O)C(=O)O)C(=O)O |  |  |  |  |  |  | IC50 [2]: 4 µM |
| O=C(O)c1ncsc1NS(=O)(=O)c1cccnc1 |  |  |  |  |  |  | IC50 [3]: 2670 nM |
| OCc1ccc(N2/C(=N/c3ccc(I)cc3)CC2c2ccc(Cl)cc2Cl)cc1 (racemic) | 1300 nM | 3890 nM | > 50% | > 50% |  |  | Ki [5]: Not Active |
| Oc1ccc(N2/C(=N/c3ccc(I)cc3)CC2c2ccc(Cl)cc2Cl)cc1 (racemic) | 70 nM | 280 nM | > 50% | > 50% | 70 nM | > 50% | IC50 (MRC5): 19.9 µM; IC50 (HCT-116): 32.3 µM; inhibition (Bacteria [9]): 100%; inhibition (Bacteria [10]): 100%; inhibition (Bacteria [11]): 100%; inhibition (Bacteria [12]): 100%; inhibition (Bacteria [13]): 0%; inhibition (Bacteria [14]): 83%; inhibition (Bacteria [15]): 86%; remaining at 0.75 h, 5 µM [16]: 96%; microsomal CLint at 5 µM [17]: 13.9 µL/min/mg; MIC (Escherichia coli [18]): 8 µg/mL; MIC (Escherichia coli [19]): 4 µg/mL; MIC (Escherichia coli [20]): 4 µg/mL |
| O=C(O)c1ccc(N2/C(=N/c3ccc(I)cc3)CC2c2ccc(Cl)cc2Cl)cc1 (racemic) | 35 nM | 4150 nM | > 50% | > 50% |  |  | Ki [5]: Not Active |
| COc1ccc(N2/C(=N/c3ccc(C(F)(F)F)cc3)CC2c2ccc(Cl)cc2Cl)cc1 (racemic) | 370 nM | 6040 nM | > 50% | > 50% | 640 nM | > 50% |  |
| CCOc1ccc(N2/C(=N/c3ccc(OC)cc3)CC2c2ccc3ccccc3c2)cc1 (racemic) | 270 nM | 1810 nM | > 50% | > 50% | 840 nM | > 50% |  |
| CCOc1ccc(N2/C(=N/c3ccc(I)cc3)CC2c2ccc3ccccc3c2)cc1 (racemic) | 250 nM | 1840 nM | > 50% | > 50% | 700 nM | > 50% |  |
| COc1ccc(N2/C(=N/c3ccc(Br)cc3)CC2c2ccc(Cl)cc2)cc1 (racemic) | 300 nM | 1550 nM | > 50% | > 50% | 840 nM | > 50% |  |
| COc1ccc(N2/C(=N/c3ccccc3)CC2c2ccccc2)cc1 (racemic) | 1000 nM | 3600 nM | 90% | > 50% |  |  | Ki [5]: Not Active |
| COc1ccc(N2/C(=N/c3ccc(I)cc3)CC2c2cc(Cl)cc(Cl)c2)cc1 (racemic) | 2040 nM |  | > 50% | 42% | 530 nM | > 50% |  |
| CSc1ccc(N2/C(=N/c3ccccc3)CC2c2ccccc2)cc1 (racemic) | < 500 nM |  | > 50% | 50% |  |  | Ki [5]: Not Active |
| COc1ccc(N2/C(=N/c3ccccc3)CC2c2ccc3ccccc3c2)cc1 (racemic) | 1000 nM | 2200 nM | > 50% | > 50% | 1300 nM | > 50% |  |
| Clc1ccc(C2C/C(=N\c3ccc(I)cc3)N2c2ccc(OCc3ccccc3)cc2)c(Cl)c1 (racemic) | 360 nM | 3690 nM | > 50% | > 50% |  | 41% | IC50 (MRC5): > 100 µM; IC50 (HCT-116): > 100 µM; remaining at 0.75 h, 5 µM [16]: 100%; microsomal CLint at 5 µM [17]: 7.6 µL/min/mg; MIC (Escherichia coli [18]): 16 µg/mL; MIC (Escherichia coli [19]): 4 µg/mL; MIC (Escherichia coli [20]): 2 µg/mL; fold change (FC) (Escherichia coli [22]): 4 |
| COc1ccc(N2/C(=N/c3ccc(I)cc3)CC2c2ccc(Cl)cc2Cl)cc1 (racemic) | 220 nM | 1890 nM | > 50% | > 50% | 910 nM | > 50% | IC50 (MRC5): > 100 µM; IC50 (HCT-116): > 100 µM; remaining at 0.75 h, 5 µM [16]: 83%; microsomal CLint at 5 µM [17]: 2 µL/min/mg; fold change (FC) (Escherichia coli [23]): 2; MIC (Escherichia coli [18]): 16 µg/mL; MIC (Escherichia coli [19]): 16 µg/mL; MIC (Escherichia coli [20]): 16 µg/mL |
| c1ccc(/N=C2\CC(c3ccccc3)N2c2ccccc2)cc1 (racemic) | 4620 nM | 2410 nM | > 50% | > 50% | 800 nM | > 50% |  |
| COc1ccc(N2/C(=N/c3ccc(I)cc3)CC2c2ccc3ccccc3c2)cc1 (racemic) | 230 nM | 1580 nM | > 50% | > 50% | 850 nM | > 50% |  |
| COc1ccc(C2C/C(=N\c3ccccc3)N2c2ccc(OC)cc2)cc1 (racemic) | 2400 nM |  | > 50% |  |  |  | Ki [5]: Not Active; Ki [6]: Not Active |
| COc1ccc(N2/C(=N/c3ccc(I)cc3)CC2c2ccc(I)cc2)cc1 (racemic) | 370 nM | 5660 nM | > 50% | > 50% | 510 nM | > 50% |  |
| COc1ccc(N2/C(=N/c3ccc(I)cc3)CC2c2ccc(F)cc2)cc1 (racemic) | 500 nM | 6490 nM | > 50% | > 50% | 450 nM | > 50% |  |
| COc1ccc(N2/C(=N/c3ccc(Br)cc3)CC2c2ccc3ccccc3c2)cc1 (racemic) | 520 nM | 5230 nM | > 50% | > 50% | 390 nM | > 50% |  |
| COc1ccc(N2/C(=N/c3ccccc3)CC2c2ccc(Cl)cc2)cc1 (racemic) | 1000 nM |  | > 50% |  |  |  | Ki [5]: Not Active; Ki [6]: Not Active |
| COc1ccc(N2/C(=N/c3ccc(I)cc3)CC2c2ccc(Cl)cc2)cc1 (racemic) | 330 nM | 1770 nM | > 50% | > 50% | 830 nM | > 50% |  |
